Reference: ChEMBL document CHEMBL1145520, “RAS-RAF-MEK-dependent oxidative cell death involving voltage-dependent anion channels” (Nature, 2007)
The source made the active and inactive calls. The calls are words filed in the database; no cut-off is given here.

Assays:
Calu-1 = assay: Inhibition of human Calu1 cells expressing KRAS with activating mutations by trypan blue exclusion assay; format: functional, cell-based
Outline: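 Calu-1 lung carcinoma cells (activating KRAS mutation) treated with erastin dilutions. Viability measured by Trypan blue exclusion with an automated cell viability analyser after trypsinization and resuspension in growth medium. IC50 derived from the dose series.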

A673 = assay: Induction of pro-caspase 3 cleavage in human A673 cells; format: functional, cell-based
Outline: (§1)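 Cells either untreated, given staurosporine, or given erastin for 6–10 h, then lysed in HEPES pH 7.4 buffer with phosphatase and protease inhibitors. Lysates run on SDS-PAGE, blotted to PVDF, probed with antibodies detecting active caspase-3, with actin as loading control. Bands read on infrared imager.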

HeLa [1] = assay: Induction of PARP1 cleavage in human HeLa cells; format: functional, cell-based
Outline: (§2)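 Cells were left untreated or given staurosporine or erastin for 6 or 8 h. Lysates were analysed by western blot for full-length and cleaved PARP1, with actin as loading control.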

BJ [2] = assay: Induction of cell death in human BJ cells expressing TERT, LT, ST and RAS G12V mutant genes; format: functional, cell-based
[3] = target: T1, Mitogen-activated protein kinase; ERK1/ERK2 (Homo sapiens) (UniProt P27361+P28482); assay: Effect on ERK1/2 phosphorylation in human A673 cells by Western blot; format: cell-based
T1 sequence (P27361 whole entry, looked up): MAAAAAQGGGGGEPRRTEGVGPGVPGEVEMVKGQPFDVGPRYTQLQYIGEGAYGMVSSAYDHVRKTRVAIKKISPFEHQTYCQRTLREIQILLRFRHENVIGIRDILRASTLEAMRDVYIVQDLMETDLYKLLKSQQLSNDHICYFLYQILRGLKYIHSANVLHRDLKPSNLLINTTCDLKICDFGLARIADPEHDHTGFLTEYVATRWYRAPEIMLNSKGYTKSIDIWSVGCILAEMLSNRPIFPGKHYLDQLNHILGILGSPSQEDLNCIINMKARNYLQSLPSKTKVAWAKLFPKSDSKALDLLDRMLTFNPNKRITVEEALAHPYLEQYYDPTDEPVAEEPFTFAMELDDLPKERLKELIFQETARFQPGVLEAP
T1 sequence (P28482 whole entry, looked up): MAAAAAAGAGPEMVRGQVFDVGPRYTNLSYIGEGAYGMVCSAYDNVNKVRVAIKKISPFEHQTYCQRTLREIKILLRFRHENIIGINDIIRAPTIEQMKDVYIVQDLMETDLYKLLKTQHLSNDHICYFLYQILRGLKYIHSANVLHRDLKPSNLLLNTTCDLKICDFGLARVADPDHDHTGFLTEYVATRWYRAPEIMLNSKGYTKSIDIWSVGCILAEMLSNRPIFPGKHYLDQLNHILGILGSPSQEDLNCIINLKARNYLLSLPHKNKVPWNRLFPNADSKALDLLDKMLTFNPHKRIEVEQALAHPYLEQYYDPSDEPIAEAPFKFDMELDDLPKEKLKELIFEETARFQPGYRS
Outline: (§3)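 Washed cells were lysed in pH 7.4 HEPES buffer containing orthovanadate, NaF, pyrophosphate, β-glycerophosphate and protease inhibitors. Lysates were run on SDS-PAGE, transferred to PVDF and blocked 1 h at room temperature. Blots were probed with a multiplex phospho-signalling antibody cocktail and read by infrared fluorescence scanning.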

HT-1080 [4] = assay: Suppression of induction of cell death in human HT1080 cells at […] by Alamar Blue assay in presence of butylated hydroxytoluene; format: functional, cell-based
[5] = Induction of cell death in human EWS502 cells; format: functional, cell-based
BJ [6] = assay: Effect on intracellular oxidative species in TERT expressing human BJ cells at 4.6 uM; format: functional, cell-based
Outline: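 Cells seeded at 3 × 10^5 per 60 mm dish were grown overnight, then exposed to 4.6 erastin for 2–12 h; H2O2 for 5 min served as positive control. Cells were loaded with H2DCF-DA for 10 min, trypsinized, PBS-washed and stained with propidium iodide. Read-out was flow cytometry as percent of cells with DCF fluorescence in gate M1; n = 2.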

[7] = Induction of cell death in human TC32 cells; format: functional, cell-based, TC-32
[8] = target: T1, Mitogen-activated protein kinase; ERK1/ERK2 (Homo sapiens); assay: Effect on ERK1/2 phosphorylation in human TC32 cells by Western blot; format: cell-based; outline: as §3
C-33-A = assay: Induction of cell death in human C33A cells; format: functional, cell-based
BJ [9] = assay: Induction of cell death in TERT expressing human BJ cells; format: functional, cell-based
SK-N-MC = assay: Induction of cell death in human SK-N-MC cells; format: functional, cell-based
BJ [10] = assay: Induction of cell death in human BJ cells expressing TERT, LT, ST and RAS G12V mutant genes in presence of U0126 by trypan blue exclusion method; format: functional, cell-based
Outline: (§4)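 BJ-TERT/LT/ST/RASV12 cells were co-treated for 48 h with 1.5 µM erastin plus 20 µM U0126, 10 µM MEK inhibitor I or 50 µM MEK1/2 inhibitor. Viability was measured by automated Trypan blue exclusion of trypsinized cells resuspended in growth medium; n = 2 or 3.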

[11] = target: T1, Mitogen-activated protein kinase; ERK1/ERK2 (Homo sapiens); assay: Effect on ERK1/2 phosphorylation in human HT1080 cells by Western blot; format: cell-based; conditions: HT-1080; outline: as §3
[12] = target: T1, Mitogen-activated protein kinase; ERK1/ERK2 (Homo sapiens); assay: Effect on ERK1/2 phosphorylation in human BJ cells expressing TERT, LT, ST and RAS G12V mutant genes cells by Western blot; format: cell-based; outline: as §3
BJ [13] = assay: Induction of PARP1 cleavage in human BJ cells expressing TERT, LT, ST and RAS G12V mutant genes cells after 14 hrs; format: functional, cell-based
Outline: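 BJ-TERT/LT/ST/RASV12 cells (3 × 10^6 per dish) were incubated overnight at 37 °C, 5% CO2, then given erastin for 6–26 h. Untreated cells and staurosporine (6 h) or camptothecin (18 h) served as comparators. Full-length and cleaved PARP1 were detected by western blot.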

HT-1080 [14] = assay: Induction of PARP1 cleavage in human HT1080 cells; format: functional, cell-based; outline: as §2
HT-1080 [15] = assay: Induction of cell death in human HT1080 cells; format: functional, cell-based
BJ [16] = assay: Induction of cell death in human BJ cells expressing TERT, LT, ST and RAS G12V mutant genes cells at 9 uM; format: functional, cell-based
HT-1080 [17] = assay: Induction of cell death in human HT1080 cells in presence of U0126 by trypan blue exclusion method; format: functional, cell-based
SK-ES1 = assay: Induction of cell death in human SK-ES-1 cells; format: functional, cell-based
HT-1080 [18] = assay: Induction of cell death in human HT1080 cells in presence of MEK 1/2 inhibitor by trypan blue exclusion method; format: functional, cell-based
SVR = assay: Induction of cell death in human SVR cells; format: functional, cell-based
HT-1080 [19] = assay: Induction of pro-caspase 3 cleavage in human HT1080 cells; format: functional, cell-based; outline: as §1
SW982 = assay: Induction of cell death in human SW982 cells; format: functional
HL-60 = assay: Induction of cell death in human HL60 cells; format: functional
[20] = target: T1, Mitogen-activated protein kinase; ERK1/ERK2 (Homo sapiens); assay: Effect on ERK1/2 phosphorylation in human […] cells by Western blot; format: cell-based; conditions: SK-N-MC; outline: as §3
HT-1080 [21] = assay: Suppression of induction of cell death in human HT1080 cells at […] by Alamar Blue assay in presence of in presence of alpha-tocopherol; format: functional, cell-based
BJ [22] = assay: Induction of cell death in human BJ cells expressing TERT, LT, ST and RAS G12V mutant genes cells in presence of PD-98059 by trypan blue exclusion method; format: functional, cell-based
[23] = target: T1, Mitogen-activated protein kinase; ERK1/ERK2 (Homo sapiens); assay: Effect on ERK1/2 phosphorylation in human TC71 cells by Western blot; format: cell-based; outline: as §3
HCT-116 = assay: Induction of cell death in human HCT116 cells; format: functional
BJ [24] = assay: Induction of cell death in human BJ cells expressing TERT, LT, ST and RAS G12V mutant genes at 13 uM; format: functional
SK-LMS-1 = assay: Induction of cell death in human SKLMS1 cells; format: functional, cell-based
BJ [25] = assay: Prevention of induction of cell death in human BJ cells expressing TERT, LT, ST and RAS G12V mutant genes cells after 24 hrs in presence of butylated hydroxytoluene; format: functional, cell-based
Outline: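 BJ-TERT/LT/ST/RASV12 cells treated 24 h with erastin across roughly 1–2.5 µM, together with DMSO or an antioxidant (α-tocopherol, BHT or β-carotene). Viability read afterwards.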

HT-1080 [26] = assay: Induction of cell death in human HT1080 cells in presence of MEK inhibitor 2 by trypan blue exclusion method; format: functional, cell-based
HeLa [27] = assay: Induction of cell death in human HeLa cells; format: functional, cell-based
BJ [28] = assay: Induction of cell death in human BJ cells expressing TERT, LT, ST and RAS G12V mutant genes in presence of MEK inhibitor by trypan blue exclusion method; format: functional, cell-based; outline: as §4

With `CCOc1ccccc1-n1c(C(C)N2CCN(C(=O)COc3ccc(Cl)cc3)CC2)nc2ccccc2c1=O` (centres undefined) [ERASTIN] the IC50 (Calu-1) was 4 µM, the Activity (A673) was “inactive” and the Activity (HeLa [1]) was “inactive”. The Activity (BJ [2]) was 100%, the EC50 (BJ [2]; Homo sapiens, BJ) was 6 µM and the Activity [3] was 0.66 a.u. The Activity (HT-1080 [4]) was “Active”, the Activity [5] was 42% and the EC50 ([5]; Homo sapiens, EWS502) was 10 µM. The Activity (BJ [6]) was “inactive”, the Activity [7] was 88% and the EC50 ([7]; Homo sapiens, TC-32) was 8 µM. The Activity [8] was 0.12 a.u, the Activity (C-33-A) was 21% and the EC50 (C-33-A; Homo sapiens, C-33-A) was 600 nM. For the same molecule, the Activity (BJ [9]) was 22%, the EC50 (BJ [9]; Homo sapiens, BJ) was 10 µM and the Activity (SK-N-MC) was 95%. The EC50 (SK-N-MC; Homo sapiens, SK-N-MC) was 10 µM, the IC50 (BJ [10]) was 31.2 µM and the Activity [11] was 0.53 a.u. The Activity [12] was 0.92 a.u, the Activity (BJ [13]) was “inactive” and the Activity (HT-1080 [14]) was “inactive”. The Activity (HT-1080 [15]) was 98%, the EC50 (HT-1080 [15]; Homo sapiens, HT-1080) was 2000 nM and the Activity (BJ [16]) was “Active”. The IC50 (HT-1080 [17]) was 3.4 µM, the Activity (SK-ES1) was 96% and the EC50 (SK-ES1; Homo sapiens, SK-ES1) was 7 µM. It also gave an IC50 (HT-1080 [18]) of 6 µM, an Activity (SVR) of 20% and an EC50 (SVR; Mus musculus, SVR) of 2500 nM. The Activity (HT-1080 [19]) was “inactive”, the Activity (SW982) was 0% and the Activity (HL-60) was 0%. For the same molecule, the Activity [20] was 0.05 a.u, the Activity (HT-1080 [21]) was “Active” and the IC50 (BJ [22]) was 900 nM. The Activity [23] was 0.23 a.u, the Activity (HCT-116) was 0% and the Activity (BJ [24]) was 100%. The Activity (SK-LMS-1) was 100%, the EC50 (SK-LMS-1; Homo sapiens, SK-LMS-1) was 6 µM and the Activity (BJ [25]) was “Active”. For the same molecule, the IC50 (HT-1080 [26]) was 1300 nM, the Activity (HeLa [27]) was 94% and the EC50 (HeLa [27]; Homo sapiens, HeLa) was 600 nM. It also gave an IC50 (BJ [28]) of 2600 nM.
